This passage reports relative binding affinity (RBA), Ki and Kd results from ChEMBL document CHEMBL1139455, “Three-dimensional quantitative structure-activity relationship modeling of cocaine binding by a novel human monoclonal antibody” (J Med Chem, 2004).

The test system of test [1] is Monoclonal antibody (mAb) 2E2. Description: Binding affinity against human monoclonal antibody (mAb) 2E2 relative to cocaine by ELISA method. Put shortly: (§1)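 Competition ELISA with human mAb 2E2 (from SCID mouse ascites, partially purified by sodium sulfate precipitation and protein A chromatography). Detection with biotinylated goat anti-human IgG (γ-chain-specific). IC50 obtained by three-parameter logistic fit. RBA is the competitor IC50 divided by the cocaine IC50. Values are averages of three or more independent experiments, each done in duplicate.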
In general terms: An ELISA detects its analyte on a solid surface through an enzyme-linked reagent.

Test [2] concerns Monoclonal antibody (mAb) 2E2. As to the kind of experiment: Relative binding affinity against human monoclonal antibody (mAb) 2E2 compared to cocaine.
Test [3] deals with Monoclonal antibody (mAb) 2E2. Description: Relative binding affinity against human monoclonal antibody 2E2 compared to [3H]cocaine. An outline of the steps: (§2)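 Radioligand competition with 1 nM [3H]-cocaine diluted with 14 nM unlabeled cocaine and 0.4 nM mAb 2E2, against varying unlabeled competitor. Separation was by double-antibody precipitation (goat anti-human Fc) and read by scintillation counting. Duplicate data were fitted to a three-parameter logistic equation for IC50. RBA is the Ki of the compound divided by the Ki of cocaine. Three repeats were run.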

Test [4] addresses Monoclonal antibody (mAb) 2E2. Description: Binding affinity towards human monoclonal antibody 2E2 using [3H]cocaine. Put shortly: as §2
Test [5] has as its target Monoclonal antibody (mAb) 2E2. Description: Dissociation Constant for human monoclonal antibody 2E2 with [3H]cocaine. Put shortly: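 Saturation binding of [3H]-cocaine to mAb 2E2. Bound ligand was separated by double-antibody precipitation, using goat anti-human Fc as the first antibody, and counted by liquid scintillation. Kd was fitted from counts per minute against total cocaine concentration to a binding isotherm. Points are averages of duplicates. Each experiment was run three times.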

In test [6] the test system is Monoclonal antibody (mAb) 2E2. Description: Binding affinity against human monoclonal antibody (mAb) 2E2 by ELISA. An outline of the steps: as §1
The test system of test [7] is Monoclonal antibody (mAb) 2E2. Description: Relative binding affinity for human monoclonal antibody (mAb) 2E2.

For orientation: Ki means the dissociation constant of the complex between target and ligand, obtained from inhibition or displacement. Low readings indicate higher affinity, high ones lower affinity. Usually Kd stands for the constant that tells how readily two partners part at equilibrium.

Molecule `CCOC(=O)[C@@H]1C2C(C)CC(C[C@@H]1OC(=O)c1ccccc1)N2C` (some centres undefined) showed a relative binding affinity (RBA) in test [1] of 0.21. On to `CN1C2CCC1[C@@H](C(=O)O)[C@@H](O)C2` (some centres undefined), for which the relative binding affinity (RBA) in test [2] and in test [1] was 28000 throughout. The same molecule yielded an inhibition constant (Ki) in test [3] of 95000 nM. With `CNC(=O)[C@@H]1C2CCC(C[C@@H]1OC(=O)c1ccccc1)N2C` (some centres undefined), in test [1], the relative binding affinity (RBA) was 29. In test [1], `COC(=O)C1C2CC[C@H](C[C@@H]1c1ccc(Cl)cc1)N2C` (some centres undefined) gave a relative binding affinity (RBA) of 9.3. On to `CON(C)C(=O)[C@@H]1C2CCC(C[C@@H]1OC(=O)c1ccccc1)N2C` (some centres undefined), for which, in test [1], the relative binding affinity (RBA) turned out to be 21. `COC(=O)[C@H]1[C@@H](c2ccc(F)cc2)C[C@H]2CC[C@H]1N2C` registered a relative binding affinity (RBA) in test [1] of 19. Turning to `COC(=O)[C@@H]1C2CCC(C[C@@H]1c1ccc(Cl)c(Cl)c1)N2C` (some centres undefined), in test [1], the relative binding affinity (RBA) came out at 8.5. `COC(=O)[C@@H]1C2CCC(C[C@@H]1c1ccc(I)cc1)N2C` (some centres undefined) displayed a relative binding affinity (RBA) in test [1] of 4.5. Take `C[N+]1([O-])C2CC(OC(=O)[C@H](CO)c3ccccc3)CC1C1OC12` (some centres undefined): the relative binding affinity (RBA) in test [1] is 130000. On to `CCOC(=O)[C@@H]1C2CCC(C[C@@H]1OC(=O)c1ccccc1)N2C` (some centres undefined) [COCAETHYLENE], for which the relative binding affinity (RBA) is 0.97 in test [2] and 0.74 in test [1]. In test [3], this molecule yielded a Ki of 3.4 nM.

On to `CN1C2CCC1CC(O)C2` (centres undefined), for which, in test [1], the relative binding affinity (RBA) was 91000. In test [1], `CN1C2CCC1[C@@H](C(=O)O)[C@@H](OC(=O)c1ccc(O)cc1)C2` (some centres undefined) showed a relative binding affinity (RBA) of 36.

`COC(=O)C1=CCC2CCC1N2C` (centres undefined) gave a relative binding affinity (RBA) in test [1] of 21000.

In test [1], `C[N+]1(C)[C@@H]2C[C@@H](OC(=O)[C@H](CO)c3ccccc3)C[C@H]1[C@@H]1O[C@@H]12` came in with a relative binding affinity (RBA) of 5900. As to `COC(=O)[C@@H]1C2CCC(C[C@@H]1OC(=O)c1cccc(O)c1)N2C` (some centres undefined), in test [1], the relative binding affinity (RBA) came to 8.4. Still for that read-out and setting: for `CN(C)C(=O)[C@@H]1C2CCC(C[C@@H]1OC(=O)c1ccccc1)N2C` (some centres undefined) the value was 7.4; for `CN1C2CCC1[C@@H](C(N)=O)[C@@H](OC(=O)c1ccccc1)C2` (some centres undefined), 22; for `CN1[C@@H]2C[C@@H](OC(=O)[C@H](CO)c3ccccc3)C[C@H]1[C@@H]1O[C@H]12`, 49000.

Regarding `CN1C2CCC1[C@@H](C(=O)O)[C@@H](OC(=O)c1ccccc1)C2` (some centres undefined), the relative binding affinity (RBA) is 12 in test [2] and 9.8 in test [1]. For the same molecule, the Ki in test [3] was 43 nM. In test [1], `CCCOC(=O)[C@@H]1C2CCC(C[C@@H]1OC(=O)c1ccccc1)N2C` (some centres undefined) showed a relative binding affinity (RBA) of 0.23. `COC(=O)C1C2CCC(C[C@@H]1c1ccc(C)cc1)N2C` (single isomer, unassigned) showed a relative binding affinity (RBA) in test [1] of 14. With `COC(=O)[C@@H]1C2CCC(C[C@@H]1O)N2C` (some centres undefined), the relative binding affinity (RBA) in test [2] turned out to be 1500; in test [1], 2500. Moreover, the Ki in test [3] worked out at 5200 nM. In test [1], `COC(=O)[C@@H]1C2CCC(C[C@@H]1OC(=O)c1ccccc1)N2` (some centres undefined) registered a relative binding affinity (RBA) of 4.3.

Take `C[N+]1([O-])[C@@H]2CC[C@H]1C[C@@H](OC(=O)C(CO)c1ccccc1)C2` (some centres undefined): the relative binding affinity (RBA) in test [1] worked out at 90000. As to `COC(=O)[C@@H]1C2CC[C@H](C[C@@H]1c1ccccc1)N2C`, in test [1], the relative binding affinity (RBA) stood at 29. Consider `CN1C2CCC1[C@@H](C(=O)O)[C@@H](OC(=O)c1cccc(O)c1)C2` (some centres undefined), for which the relative binding affinity (RBA) in test [1] worked out at 32. In test [1], `CN1C2CC(OC(=O)[C@](O)(CO)c3ccccc3)CC1C1OC12` (some centres undefined) gave a relative binding affinity (RBA) of 59000.

`COC(=O)[C@H]1[C@@H](OC(=O)c2ccccc2)C[C@@H]2CC[C@H]1N2C` [COCAINE] displayed a Ki in test [4] of 3.5 nM. This molecule returned a Kd in test [5] of 4.4 nM. In addition, the relative binding affinity (RBA) in test [6] and in test [7] was 1 in each case. In turn, `CN1C2CCC1[C@@H](C(=O)Oc1ccccc1)[C@@H](c1ccc(Cl)cc1)C2` (some centres undefined) yielded a relative binding affinity (RBA) in test [1] of 1.7. In test [1], `COC(=O)[C@H]1C2CCC(C[C@@H]1OC(=O)c1ccccc1)N2` (stereo in doubt) gave a relative binding affinity (RBA) of 1800. In test [1], `COC(=O)[C@H]1C2CCC(C[C@@H]1OC(=O)c1ccccc1)N2` (stereo in doubt; 36) gave a relative binding affinity (RBA) of 1100.

Regarding `CCCC[N+]1(C)C2CC(OC(=O)[C@H](CO)c3ccccc3)CC1C1OC12` (some centres undefined), in test [1], the relative binding affinity (RBA) was 3700. As for `O=C(O[C@H]1CC2CCC(N2)[C@H]1C(=O)O)c1ccccc1` (some centres undefined), the relative binding affinity (RBA) in test [1] came out at 120.
